Shown are actives, neighbours in structure and some others; about 2.9% of the full set was active somewhere.
SENP7 inh = SENP7 protease inhibition; inhibition, % at 5 µM; AID 434973; recombinant SENP7, Z-RLRGG-aminoluciferin luminescence, 40 min; 330,000 compounds, 1.5% hits; Q9BQF6;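 active means inhibition above about 50% at the single test dose, limit read from the data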
Target sequence (Q9BQF6 706-1050 limits assumed): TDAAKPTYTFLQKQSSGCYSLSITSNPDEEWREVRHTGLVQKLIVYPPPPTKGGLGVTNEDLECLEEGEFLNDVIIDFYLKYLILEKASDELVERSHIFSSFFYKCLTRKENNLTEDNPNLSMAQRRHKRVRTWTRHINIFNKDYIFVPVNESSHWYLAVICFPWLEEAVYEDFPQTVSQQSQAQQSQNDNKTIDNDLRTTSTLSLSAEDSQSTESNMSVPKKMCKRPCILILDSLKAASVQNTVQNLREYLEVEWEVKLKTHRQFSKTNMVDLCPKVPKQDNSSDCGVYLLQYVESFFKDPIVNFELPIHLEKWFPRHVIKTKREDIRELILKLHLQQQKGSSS
Apaf-1 inh = blocks human Apaf-1 apoptosome activity; O14727; reconstituted apoptosome caspase-3 activity, DEVD-Rh110 fluorescence; inhibition, % at 20 µM; 330,000 compounds, 0.71% hits; active means inhibition of at least 40% at 20 µM
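Material: cell-free apoptosome with Apaf-1, procaspase-3 and caspase-9; Buffer or medium: Hepes pH 7.5 with detergent and BSA; Reagent: cytochrome c trigger plus (Z-DEVD)2-Rh110 caspase-3 substrate; Times: compound with Apaf-1, dATP, procaspase-3 30 min, then 50 min reaction, room temperature; Technique: Rh110 fluorescence intensity.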
SENP8 block-1 = inhibitors of human SENP8 protease; inhibition, % at 10 µM; purified SENP8, Z-RLRGG-aminoluciferin cleavage, luminescence; AID 2540; 330,000 compounds, 1.2% hits; in the data active means inhibition above about 50%
Target sequence (Q96LD8 whole entry, looked up): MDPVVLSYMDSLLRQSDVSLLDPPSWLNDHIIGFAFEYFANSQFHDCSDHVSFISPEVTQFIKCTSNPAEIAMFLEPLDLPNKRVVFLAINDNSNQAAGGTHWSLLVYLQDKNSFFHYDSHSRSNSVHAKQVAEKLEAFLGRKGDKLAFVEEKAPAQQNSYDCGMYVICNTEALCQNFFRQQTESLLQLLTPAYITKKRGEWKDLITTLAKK
SENP1 inh = inhibitors of human SENP1 SUMO protease catalytic domain; recombinant SENP1 catalytic domain, CyPet-SUMO1-YPet FRET cleavage; inhibition, % at 10 µM; 360,000 compounds, 0.21% hits; AID 624204;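 active means inhibition at least 30% at 10 µM, raw YFP signal under a set limit, fluorescence ratio 0.5 to 1.5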
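system = hSENP1 catalytic domain, recombinant | reagent = SFCypet-SUMO1-SFYpet substrate at 25 nM | doses = one dose per compound, 10 µM, 0.5% DMSO | incubation = enzyme reaction for 50 min at room temperature, dark | measured by = FRET, CFP and YFP emission | controls = no-enzyme low, enzyme-DMSO high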
SENP6 block = inhibitors of human SENP6 protease | Q9GZR1 | Recombinant SENP6 catalytic domain, aminoluciferin luminescence | 330,000 compounds, 1.8% hits | inhibition, % at 10 µM;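 active means inhibition above about 50% at the single tested dose, limit read from the data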
SENP8 block-2 = blocks human SENP8 cleavage of Nedd8 substrate; 360,000 compounds, 0.64% hits; recombinant SENP8, Nedd8 substrate fluorescence; Q96LD8; inhibition, % at 20 µM; AID 602440; in the data active means inhibition mostly above about 40%, no sharp cut-off; inactive means mostly below about 27%
Apaf-1 inh conf = confirmation of Apaf-1 inhibitors; shares compounds with Apaf-1 inh; reconstituted apoptosome, caspase-3 DEVD-Rh110 fluorescence; inhibition, % at 20 µM; 1,800 compounds, 25% hits;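 active means mean inhibition of at least 40% at 20 µM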
Rh110 quench = Rh110 signal interference in Apaf-1 inhibitor counter-screen | shares compounds with Apaf-1 inh | Rh110 fluorescence interference, quenched caspase reaction | activation (fluorescence interference), % at 20 µM | 1,800 tested, under 10 active | AID 504615;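 active means signal rise of 40% or more at 20 µM, treated as a fluorescence artifact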
Apaf1 inh interf = shows fluorescence interference in the Apaf-1 inhibitor assay format; shares compounds with Apaf-1 inh; fluorescence interference counterscreen, Apaf-1 assay format; IC50, µM; 460 tested, under 10 active; AID 588538; call rule not given here
Large screens that a line does not name were inactive (follow-up assays come after a bar, where shown).

N/C(=N\OC(=O)c1ccc(F)cc1)c1cccc([N+](=O)[O-])c1	none
c1ccc(-c2sc3ccccc3c2-c2ccc(OCCN3CCCCC3)cc2)cc1	Apaf-1 inh 52.5 | Apaf-1 inh conf inactive | Rh110 quench inactive
COc1ccc(CN(C)C(=O)c2cc(S(=O)(=O)N3CCCCCC3)ccc2OC)cc1OC	none
Cn1ccn(CCCCCCn2ccn(C)c2=S)c1=S	none (no result: SENP7 inh, Apaf-1 inh, SENP8 block-1, SENP6 block)
CCCCCCCCCCOC(=O)Cn1c(COc2cccc(C)c2)[n+](C)c2ccccc21	Apaf-1 inh 79 | Apaf-1 inh conf 77 | Rh110 quench inactive | Apaf1 inh interf inactive
O=C(NCCO)c1ccc2nc(-c3ccco3)c(-c3ccco3)nc2c1	Apaf-1 inh 77.6, SENP6 block 55.9 | Apaf-1 inh conf inactive | Rh110 quench inactive
COc1cccc(CN(C)C(=O)c2ccc(C)c(S(=O)(=O)N3CCCCC3)c2)c1	Apaf-1 inh 40 | Apaf-1 inh conf inactive | Rh110 quench inactive
Cc1cc(O)c(C(C)C)cc1N=Nc1ccccc1C(=O)O	none
Cc1nnc(NC(=O)c2ccc3c(c2)OCO3)s1	none
CC(C)=CCC/C(C)=C/CNC(=O)C[C@H]1C[C@H](C(=O)N2CCOCC2)[C@@]2(C)c3[nH]c4cc(-c5ccco5)ccc4c3CCN2C1=O	Apaf-1 inh 44 (no result: SENP8 block-1, SENP6 block) | Apaf-1 inh conf inactive | Rh110 quench inactive
COc1ccc(NC(=O)C2(C)Cc3c(-c4ccc(N(C)C)cc4)ccnc3O2)cc1OC (stereo unspecified)	none (no result: SENP7 inh, Apaf-1 inh, SENP8 block-1, SENP6 block)
CN(C)c1cccc(C(=O)NNC(=O)C23CC4CC(CC(C4)C2)C3)c1	none
CC(C)NC(=O)C1Cc2c(-c3ccc4c(c3)OCO4)ccnc2O1 (stereo unspecified)	none (no result: SENP7 inh, Apaf-1 inh, SENP8 block-1, SENP6 block)
O=C1C(SCCO)=C(SCCO)C(=O)c2ccccc21	SENP7 inh 56.4, Apaf-1 inh 96.9, SENP8 block-1 88.8, SENP6 block 89.2 | Apaf-1 inh conf 96.2 | Rh110 quench inactive | Apaf1 inh interf inactive
O=C(Nc1ccc(F)c(Cl)c1)c1cc(C2CCCCN2C(=O)c2ccccc2)on1 (stereo unspecified)	none (no result: SENP7 inh, Apaf-1 inh, SENP8 block-1, SENP6 block)
Cc1nn(-c2ccccc2)c(C)c1CN(C)C(=O)c1ccc(S(=O)(=O)NCc2ccco2)cc1	Apaf-1 inh 48.9 | Apaf-1 inh conf inactive | Rh110 quench inactive
Cc1cccc(N(Cc2ccccc2)C(=O)C2CCN(C(=O)c3ccccc3C)CC2)c1	Apaf-1 inh 48.5 | Apaf-1 inh conf inactive | Rh110 quench inactive
O=C(NC1CCCC1)c1ccc2nc(-c3ccco3)c(-c3ccco3)nc2c1	Apaf-1 inh 44.5 | Apaf-1 inh conf inactive | Rh110 quench inactive
COC(=O)c1ccc(C(=O)Nc2ccc(N)cc2N)cc1	Apaf-1 inh 48.2 | Apaf-1 inh conf inactive | Rh110 quench inactive
CCCCCCCCN1C(=O)[C@H](CC(=O)N2CCCCC2)C[C@@]2(C(=O)OC)CC(C)(C)CC=C12	none (no result: SENP7 inh, Apaf-1 inh, SENP8 block-1, SENP6 block)
c1csc(Cc2nn3c(-c4n[nH]c5c4CCC5)nnc3s2)c1	Apaf-1 inh 41 | Apaf-1 inh conf inactive | Rh110 quench inactive
Nn1cnc2c(ncn2C2OC(CO)C(O)C2O)c1=O (stereo unspecified)	none (no result: SENP7 inh, Apaf-1 inh, SENP8 block-1, SENP6 block)
COCCCNC(=O)c1ccc2c3c(onc13)-c1ccccc1C2=O	Apaf-1 inh 80, SENP6 block 54, SENP8 block-2 106 | Apaf-1 inh conf 74 | Rh110 quench inactive | Apaf1 inh interf inactive
O=C1C(NS(=O)(=O)c2cccs2)=C(N2CCN(Cc3ccccc3)CC2)C(=O)c2ccccc21	Apaf-1 inh 51.0 | Apaf-1 inh conf inactive | Rh110 quench inactive
O=C(c1ccccc1)c1ccc2nc(-c3ccco3)c(-c3ccco3)nc2c1	Apaf-1 inh 40.6 | Apaf-1 inh conf inactive | Rh110 quench inactive
Cc1cnc(NS(=O)(=O)c2ccc(N)cc2)nc1-c1ccccc1O	none (no result: SENP7 inh, Apaf-1 inh, SENP8 block-1, SENP6 block)
CC1=NN(c2ccc(C(=O)O)c(N)c2)C(=O)C1	Apaf-1 inh 62 | Apaf-1 inh conf inactive | Rh110 quench inactive
COC(=O)c1c(NC(=O)Cc2ccccc2)sc2c1CC(C)(C)NC2(C)C	none
COc1ccc(CN2CCC(C(=O)Nc3ccc(Oc4cccnc4)cc3)CC2)cc1	Apaf-1 inh 58 | Apaf-1 inh conf inactive | Rh110 quench inactive
Cc1ccc(C=Nc2ccccc2C(N)=O)o1	none
CCCCOc1cccc(-c2cc(C(=O)NNC(=S)NCC)c3ccccc3n2)c1	none
NC(=O)C12C(=O)NC(=O)C1(C(=O)O)C21CCCC1 (stereo unspecified)	none (no result: SENP7 inh, Apaf-1 inh, SENP8 block-1, SENP6 block)
Cc1nc2ccc(S(=O)(=O)N(C)CC(=O)NCc3ccc4c(c3)OCO4)cc2s1	none
Cc1c(C(=O)NNC(=O)c2cccnc2)cccc1[N+](=O)[O-]	none
Cc1cccc(C)c1-n1nnnc1-c1nc2cc(Br)ccc2[nH]c1=O	none (no result: SENP7 inh, Apaf-1 inh, SENP8 block-1, SENP6 block)
CC(C)N1CCc2c(sc(NC(=O)c3ccc(S(=O)(=O)N4CCc5ccccc54)cc3)c2C(N)=O)C1	Apaf-1 inh 46 | Apaf-1 inh conf inactive | Rh110 quench inactive
CC(C)=CCC/C(C)=C/CNC(=O)C[C@H]1C[C@H](C(=O)N2CCOCC2)[C@@]2(C)c3[nH]c4ccc(Cl)cc4c3CCN2C1=O	Apaf-1 inh 42 (no result: SENP8 block-1, SENP6 block) | Apaf-1 inh conf inactive | Rh110 quench inactive
CCOC(=O)N1CCN(C(=O)COc2ccc(S(=O)(=O)Nc3ccc(OCC)cc3)cc2)CC1	none
NC1(C#Cc2ccc3oc(=O)c(-n4cc(-c5ccsc5)nn4)cc3c2)CCCCC1	Apaf-1 inh 47.7 | Apaf-1 inh conf inactive | Rh110 quench inactive
CCCCCCc1cc2cc(-c3nnc(-c4ccccc4OC)o3)c(=O)oc2cc1O	Apaf-1 inh 62.4 | Apaf-1 inh conf 64.5 | Rh110 quench inactive | Apaf1 inh interf inactive

Screening data from PubChem.
